N-glyco inh = blocks N-linked glycosylation in D54 reporter cells. D54 ERlucT glycosylation luciferase reporter, 24 h; percent of 100 nM tunicamycin response. reporter increase, % at 12.5 µM. actives 0.23% (n = 360,000);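 active = mean luciferase reporter signal, scaled so untreated is 0 and the glycosylation-blocking control 100, at or above a set limit in every replicate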;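 note: luciferase carries N-glycosylation sites so blocking glycosylation raises the light; 0% = median of neutral control wells and 100% = median of 100 nM tunicamycin wells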
RAD52 anneal inh = inhibitors of human RAD52 DNA annealing; P43351; recombinant RAD52 DNA annealing, FRET fluorescence; inhibition, % at 18.7 µM; actives 0.46% (n = 360,000);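 active = every replicate showing at least 50% inhibition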
MLL AF4-AF9 inh = inhibitors of human MLL-AF4/AF9 interaction | P42568 | AlphaScreen, biotin-AF4 peptide binding to FLAG-AF9 | inhibition, % at 10 µM | actives 0.47% (n = 350,000) | AID 651704;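 active = every replicate reaching a set inhibition limit, whatever the replicate mean, cut at about 25% in these data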;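 note: 0% = plate neutral control median and 100% = total signal loss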
RAD54 branch = inhibitors of human RAD54 branch migration | Q92698 | RAD54 Holliday junction branch migration, FAM/BHQ fluorescence | inhibition, % at 10.4 µM | actives 0.14% (n = 360,000);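 active = mean normalized replicate activity at least 40 and at least half of replicates scoring 40 or more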;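 note: 0% = median of neutral control wells and 100% = median of positive control wells; inhibitors cause a drop in the FAM fluorescence signal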
NSD2 HMT inh = NSD2 (human) methyltransferase inhibition; O96028; NSD2 peptide methylation, AlphaScreen, 120 min; inhibition, % at 12.5 µM; actives 0.54% (n = 310,000); in the data active = inhibition above about 50%
FN deposition inh = fibronectin deposition inhibition | AH1F fibroblasts, Alexa488-fibronectin deposition fluorescence, overnight | inhibition, % at 12.6 µM | actives 0.086% (n = 350,000);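 active = mean inhibition across replicates of 30% or more, regardless of how many single replicates reach that level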;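 note: positive control wells lacked labelled fibronectin entirely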
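Measured by – fluorescence 485/525 nm · System – AH1F fibroblast monolayer, labelled fibronectin deposition · Amount – 10000 cells per well · Buffer or medium – serum-reduced DMEM (2% serum) · Doses – single dose, pinned · Also added – fluorescent fibronectin at 24 nM final · Schedule – 1 h cell attachment, overnight exposure to compound and label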
Alpha artifact = AlphaScreen assay artifact in NSD2 counter-screen; shares compounds with NSD2 HMT inh; AlphaScreen artifact counterscreen, preloaded methylated H4 peptide; actives 9.4% (n = 1,500); AID 1053174; AC35, µM (top dose mostly 10 µM), for the others: top-dose activity change, negative = signal loss; call rule not given here
Starred values were filed as active, the others as inactive; nt = no result given. An excerpt weighted towards active compounds, which were near 1.2% of everything screened.

SMILES	N-glyco inh	RAD52 anneal inh	MLL AF4-AF9 inh	RAD54 branch	NSD2 HMT inh	FN deposition inh	Alpha artifact
CCCCCn1c(N)c(C(=O)NCc2cccs2)c2nc3ccccc3nc21	nt	nt	nt	nt	83*	nt	4%
C=C(C)c1cccc(C(C)(C)NC(=O)NC2CN3CCC2CC3)c1 (stereo unspecified)	0	nt	nt	10	51*	nt	0%
CN1[C@H](CO)[C@H]2c3ccccc3NC[C@H]21	nt	4	-2	-7	nt	-8	nt
COc1ccc(/C=C2/C(=O)N(Cc3ccco3)C(=O)N(C(C)C)C2=O)cc1	0	-299	2	nt	nt	nt	nt
O=[N+]([O-])c1ccc(N2CCCC2)c2ccncc12	15	-16	4	nt	71*	10	-4%
Cc1cc(/C=C2\C(=O)NC(=O)N(c3cccc(F)c3)C2=O)c(C)n1-c1cc(C(=O)O)cc(C(=O)O)c1	2	-93	-3	nt	81*	-2	-9%
C[C@H]1CCCC(=O)CCC/C=C/c2cc(O)cc(O)c2C(=O)O1	-7	9	6	8	nt	-9	nt
COC(=O)[C@@H]1[C@@H](CO)[C@@H]2Cn3c(ccc(C4=CCCC4)c3=O)[C@H]1N2S(=O)(=O)c1cn(C)cn1	nt	-10	-2	1	nt	nt	nt
COC(=O)[C@H]1[C@H](CO)[C@H]2Cn3c(cccc3=O)[C@@H]1N2C(=O)C1CCCC1	nt	14	-8	8	nt	nt	nt
COC(=O)[C@@H]1[C@@H](CO)[C@@H]2Cn3c(ccc(C4=CCCC4)c3=O)[C@H]1N2Cc1ccccn1	nt	-50	1	0	nt	nt	nt
CCOC(=O)[C@@H]1[C@@H]2NC(=S)N[C@@]1(C)Oc1ccccc12	nt	14	-6	-2	nt	nt	nt
